Screening results (PubChem BioAssay)
An excerpt weighted towards active compounds, which were near 4.7% of everything screened.
MrgX1 ag: agonists of human MrgX1 receptor; B-score at 10 µM; MrgX1-HEK293 cells, Fluo-4 calcium fluorescence, agonist mode; active compounds read high; AID 588627; 310,000 compounds, 0.44% hits;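 active = calcium response B-score plate-corrected fluorescence ratio at least 3 library SD, with starting fluorescence B-score inside 5 SD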
Target sequence (Q96LB2 whole entry, looked up): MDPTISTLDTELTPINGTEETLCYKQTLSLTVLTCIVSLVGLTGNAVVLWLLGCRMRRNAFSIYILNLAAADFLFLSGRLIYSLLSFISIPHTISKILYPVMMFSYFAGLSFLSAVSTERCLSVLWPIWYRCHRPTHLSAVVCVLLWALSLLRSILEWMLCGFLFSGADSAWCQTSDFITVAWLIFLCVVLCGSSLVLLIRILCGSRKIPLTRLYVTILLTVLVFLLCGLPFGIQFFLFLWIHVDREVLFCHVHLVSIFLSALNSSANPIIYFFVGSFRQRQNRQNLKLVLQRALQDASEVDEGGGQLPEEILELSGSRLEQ
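Assay system: MrgX1-expressing HEK293 cells / Amount: fifteen thousand cells per well / Doses: test compound in the initial addition of three / Timing: cells plated overnight, dye loaded 0.5 h 37 °C, 0.5 h room temperature / Technique: kinetic calcium dye fluorescence, Fluo-4 NW / Control set: positive and negative controls per plate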
MrgX1 antagonist: antagonists of human MrgX1 receptor; MRGX1-HEK293 calcium flux, Fluo-4, BAM8-22 antagonism; active compounds read low; B-score at 10 µM; 310,000 compounds, 1.3% hits;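 active = calcium-response B-score plate-corrected more than 3 library SD below zero, starting fluorescence within 5 deviations, no agonist response on first addition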;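 note: peak minus trough fluorescence over baseline after final BAM8-22 challenge near maximal dose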
RGS4 act: RGS4 potentiation or activation. 310,000 compounds, 0.92% hits. HEK293 M3R/inducible RGS4, carbachol calcium flux Fluo4; active compounds read low. B-score at 10 µM;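 active = B-score of the integrated calcium signal more than 4 SD below the library mean, with starting fluorescence not abnormally high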;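 note: negative B-score means reduced calcium response which marks RGS4 activation or potentiation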
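Reagent: ECmax carbachol challenge; Test system: M3R-expressing HEK293 line, RGS4 induced by doxycycline; Schedule: overnight RGS4 induction, 30 min dye load 37 °C, 20 min compound RT; Detection: calcium dye Fluo4 fluorescence; Read-out: Agonist-evoked peak-minus-minimum fluorescence over baseline, integrated ratio, B score.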
RGS4 block: human RGS4 inhibition; P49798; 310,000 compounds, 0.45% hits; B-score at 10 µM; HEK293 M3R/RGS4 inducible, Fluo-4 calcium flux; active compounds read high; triggered by carbachol at its EC20;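 active = B-score, a plate-corrected calcium signal, over three deviations above library mean, with baseline fluorescence within five deviations of library mean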;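 note: RGS4 expression induced by doxycycline in cells with stable M3 receptor; B-score is computed from the integrated fluorescence ratio over baseline after carbachol; higher B-score means a larger calcium signal and so more RGS4 inhibition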
Target sequence (P49798 whole entry, looked up): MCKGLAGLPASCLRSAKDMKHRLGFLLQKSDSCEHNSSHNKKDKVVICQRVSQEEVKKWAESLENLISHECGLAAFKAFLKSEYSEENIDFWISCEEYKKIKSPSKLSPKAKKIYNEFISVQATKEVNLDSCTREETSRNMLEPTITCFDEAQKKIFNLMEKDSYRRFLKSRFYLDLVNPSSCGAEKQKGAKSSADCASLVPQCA
MrgX1 PAM: allosterically activates human MrgX1 receptor signaling. Q96LB2. MrgX1-HEK293, Fluo-4 calcium flux, FDSS; active compounds read high. B-score at 10 µM. 310,000 compounds, 0.63% hits. AID 588675;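 active = plate-corrected calcium response at least 3 library SD above typical, normal starting fluorescence, not activating the receptor alone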;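 note: compound read alongside a low EC10 to EC30 dose of BAM8-22 agonist; peak minus trough fluorescence over baseline measured at the second addition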
Cl transport mod: KCC2 (human) Cl- transport modulation | B-score of Tl+ flux slope (higher = more flux/activation; lower = inhibition) at 10 µM | KCC2 cells, thallium flux FluoZin-2 fluorescence | 190,000 compounds, 2.2% hits | Q9H2X9;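 active = thallium flux slope and its plate-corrected score both differing from the plate sample mean at a set confidence after two filtering rounds, in either direction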;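 note: slope of fluorescence scaled to starting intensity during 10 to 20 s after thallium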
The depositor's hits bear a star.

`Cc1ccc(C)c(NC(=S)N2CCC(NC(=O)c3cccc(F)c3)CC2)c1` gave MrgX1 ag inactive, MrgX1 antagonist inactive, RGS4 act inactive, RGS4 block inactive and MrgX1 PAM inactive.
O=C(Cc1cccs1)NCc1ccco1 was read as MrgX1 ag inactive, MrgX1 antagonist inactive, RGS4 act inactive, RGS4 block inactive, MrgX1 PAM inactive and Cl transport mod 0.011.
For O=C(CN1CCN(C/C=C/c2ccccc2)CC1)NC(=O)NC1CCCCC1 the results were MrgX1 ag inactive, MrgX1 antagonist inactive, RGS4 act -7*, RGS4 block inactive, MrgX1 PAM inactive and Cl transport mod -0.25.
For CCCC[C@@H]1CNC(=O)C(=O)N1CCc1cc(C(F)(F)F)cc(C(F)(F)F)c1 the results were MrgX1 ag inactive, MrgX1 antagonist inactive, RGS4 act inactive, RGS4 block inactive, MrgX1 PAM inactive and Cl transport mod 0.26.
CCn1c(Cl)c(C=O)s/c1=N\S(=O)(=O)c1ccccc1 was read as MrgX1 ag 31*, MrgX1 antagonist inactive, RGS4 act inactive, RGS4 block inactive, MrgX1 PAM inactive and Cl transport mod -2.1.
Screening COc1ccc(N2CCN(C(=S)NC(=O)c3cccs3)CC2)c([N+](=O)[O-])c1 returned MrgX1 ag inactive, MrgX1 antagonist inactive, RGS4 act inactive, RGS4 block inactive, MrgX1 PAM inactive and Cl transport mod 90*.
CCC(NC(=O)/C(=C\c1ccc2c(c1)OCO2)NC(C)=O)C(=O)O (centres undefined) was read as MrgX1 ag inactive, MrgX1 antagonist inactive, RGS4 act inactive, RGS4 block inactive, MrgX1 PAM inactive and Cl transport mod -0.013.
`Cc1ccc2c(c1)C(c1ccccc1)N(C(=O)CC(C)C)CC(=O)N2` (centres undefined) gave MrgX1 ag inactive, MrgX1 antagonist inactive, RGS4 act inactive, RGS4 block inactive and MrgX1 PAM inactive.
For CCCCN(C)CCCNC(=O)c1cn(CC)c2ccc(S(=O)(=O)N3CCc4ccccc4C3)cc2c1=O the results were MrgX1 ag inactive, MrgX1 antagonist inactive, RGS4 act -7.7*, RGS4 block inactive, MrgX1 PAM inactive and Cl transport mod -0.019.
Cc1ccc(-n2nc3ccc(NC(=O)/C=C/c4ccco4)cc3n2)cc1 was read as MrgX1 ag inactive, MrgX1 antagonist -6.3*, RGS4 act inactive, RGS4 block inactive, MrgX1 PAM inactive and Cl transport mod -0.75.
CCOc1ccccc1N1CCN(C(=O)c2cc(-c3cc(OC)ccc3OC)nc3ccccc23)CC1 was read as MrgX1 ag inactive, MrgX1 antagonist inactive, RGS4 act -7.4*, RGS4 block inactive and MrgX1 PAM inactive.
O=C(NC(=S)Nc1cccnc1Cl)c1ccc(Cl)cc1 was read as MrgX1 ag inactive, MrgX1 antagonist inactive, RGS4 act inactive, RGS4 block inactive and MrgX1 PAM 9.5*.
Screening Cc1ccc(S(=O)(=O)N2[C@@H](c3ccccc3F)C(C(=O)O)=CC[C@H]2c2cccc(C)c2)cc1 returned MrgX1 ag inactive, MrgX1 antagonist inactive and MrgX1 PAM 11*.
Screening Cc1ccc(C2C3=C(CC(C)(C)CC3=O)Nc3n[nH]c(C)c32)cc1 (centres undefined) returned MrgX1 ag inactive, MrgX1 antagonist inactive, RGS4 act inactive, RGS4 block inactive, MrgX1 PAM inactive and Cl transport mod 0.056.
Screening Cc1cccc(C)c1NC(=O)NNC(=O)c1cc(C(C)(C)C)nn1Cc1ccccc1 returned MrgX1 ag inactive, MrgX1 antagonist inactive, RGS4 act inactive, RGS4 block inactive, MrgX1 PAM inactive and Cl transport mod 0.5.
For C#CCOCCOCCOCCNc1nc(N2CCN(C(=O)CCCCCCCCCCNC(=O)[C@H]([C@@H](C)CC)n3cc(CCCCN=C(N)N)nn3)CC2)nc(N2CCN(C(=O)CCCCCCCCCCNC(=O)[C@H](CCCN=C(N)N)n3cc(C[C@@H](C)CC)nn3)CC2)n1 the results were MrgX1 ag 33*, MrgX1 antagonist inactive and MrgX1 PAM inactive.
`COc1ccc(-c2n(CC(=O)OC3CC(C)CCC3C(C)C)c3ccccc3[n+]2C)cc1` (centres undefined) gave RGS4 act -7.3*, RGS4 block inactive and Cl transport mod -0.41.
For CCOC(=O)c1cc(=O)c2ccc(OCC(=O)Nc3ccccc3)cc2o1 the results were MrgX1 ag inactive, MrgX1 antagonist inactive, RGS4 act inactive, RGS4 block inactive, MrgX1 PAM inactive and Cl transport mod 0.59.
`CN1CCC=C(C(=O)N2c3ccccc3Sc3ccc(Cl)cc32)C1` gave MrgX1 ag inactive, MrgX1 antagonist inactive, RGS4 act -10*, RGS4 block inactive and MrgX1 PAM inactive.
For CCCCn1c(N)c(N(CCC(C)C)C(=O)c2ccc3c(c2)OCCO3)c(=O)[nH]c1=O the results were MrgX1 ag inactive, MrgX1 antagonist inactive, RGS4 act inactive, RGS4 block inactive and MrgX1 PAM inactive.
`CC(C)C1Cc2c(sc3[nH]c(=S)n(Cc4ccccc4)c(=O)c23)CO1` (centres undefined) gave MrgX1 ag inactive, MrgX1 antagonist inactive, RGS4 act inactive, RGS4 block inactive, MrgX1 PAM inactive and Cl transport mod 19*.
CCN(CC)CCNC(=O)c1c(C)n(-c2ccccc2)c2cc(Br)c(OC)cc12 was read as MrgX1 ag inactive, MrgX1 antagonist -7.3*, RGS4 act inactive, RGS4 block inactive, MrgX1 PAM inactive and Cl transport mod 0.68.
CN(C)C(=O)CSc1cccc2cccnc12 was read as MrgX1 ag inactive, MrgX1 antagonist inactive, RGS4 act inactive, RGS4 block inactive, MrgX1 PAM inactive and Cl transport mod 8.1*.
Screening CCC(C)Sc1cccc(-c2nc3ccc(C)cn3c2NCc2ccccc2)c1 (centres undefined) returned MrgX1 ag inactive, MrgX1 antagonist inactive, RGS4 act -7.6*, RGS4 block inactive and MrgX1 PAM inactive.
`Cc1ccc(/C=C/C(=O)NC(=S)N2CCN(C)CC2)cc1` gave MrgX1 ag inactive, MrgX1 antagonist inactive, RGS4 act inactive, RGS4 block inactive, MrgX1 PAM inactive and Cl transport mod 1.7.
COc1ccc2[nH]c(=O)c(CN(Cc3ccco3)C(c3nnnn3Cc3ccccc3)C(C)C)cc2c1 (centres undefined) was read as MrgX1 ag inactive, MrgX1 antagonist inactive, RGS4 act inactive, RGS4 block inactive, MrgX1 PAM inactive and Cl transport mod 0.09.
Screening COc1ccccc1N(CC(=O)NC1CCCC1)C(=O)CCC(=O)Nc1ccccn1 returned MrgX1 ag inactive, MrgX1 antagonist inactive, RGS4 act inactive, RGS4 block inactive and MrgX1 PAM inactive.
Screening Cc1ccc(S(=O)(=O)N2CCSC2=Nc2ccccc2)cc1 returned MrgX1 ag inactive, MrgX1 antagonist inactive, RGS4 act inactive, RGS4 block inactive, MrgX1 PAM inactive and Cl transport mod -1.7.
